Measurements from ChEMBL document CHEMBL3632558, “Synthesis, antimycobacterial and antibacterial activity of l-[(1R,2S)-2-fluorocyclopropyl]naphthyridone derivatives containing an oxime-functionalized pyrrolidine moiety” (2015).
Converted amounts (≈) assume the structure as drawn.

Assays:
Type in all cases: functional
Enterococcus faecium [1] = assay: Antibacterial activity against Enterococcus faecium 14-5 after 18 to 24 hrs
In short: (§1)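 MIC by standard NCCLS reference procedure (M100-S11); lowest concentration of compound inhibiting visible bacterial growth after incubation at 35 °C for 18–24 h, read as complete inhibition of growth. Ciprofloxacin, levofloxacin and moxifloxacin run alongside as reference agents.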

Pseudomonas aeruginosa [2] = assay: Antibacterial activity against Pseudomonas aeruginosa 14-14 after 18 to 24 hrs; in short: as §1
Staphylococcus aureus [3] = assay: Antibacterial activity against methicillin-sensitive Staphylococcus aureus 14-2 after 18 to 24 hrs; in short: as §1
[4] = test system: Staphylococcus epidermidis; assay: Antibacterial activity against methicillin-resistant Staphylococcus epidermidis 14-37 after 18 to 24 hrs
Klebsiella pneumoniae [5] = assay: Antibacterial activity against Klebsiella pneumoniae 14-4 after 18 to 24 hrs; in short: as §1
Klebsiella pneumoniae [6] = assay: Antibacterial activity against ESBL-positive Klebsiella pneumoniae 14-18 after 18 to 24 hrs; in short: as §1
Klebsiella pneumoniae [7] = assay: Antibacterial activity against Klebsiella pneumoniae 14-3 after 18 to 24 hrs; in short: as §1
Staphylococcus aureus [8] = assay: Antibacterial activity against methicillin-resistant Staphylococcus aureus 14-5 after 18 to 24 hrs
Enterococcus faecium [9] = assay: Antibacterial activity against Enterococcus faecium 14-2 after 18 to 24 hrs; in short: as §1
Klebsiella pneumoniae [10] = assay: Antibacterial activity against ESBL-positive Klebsiella pneumoniae 14-17 after 18 to 24 hrs; in short: as §1
Klebsiella pneumoniae [11] = assay: Antibacterial activity against ESBL-positive Klebsiella pneumoniae 14-19 after 18 to 24 hrs; in short: as §1
Escherichia coli [12] = assay: Antibacterial activity against Escherichia coli 14-1 after 18 to 24 hrs; in short: as §1
Streptococcus pneumoniae = assay: Antibacterial activity against Streptococcus pneumoniae ATCC 19615 after 18 to 24 hrs; in short: as §1
Staphylococcus aureus [13] = assay: Antibacterial activity against methicillin-resistant Staphylococcus aureus 14-4 after 18 to 24 hrs
Staphylococcus aureus [14] = assay: Antibacterial activity against methicillin-sensitive Staphylococcus aureus 14-3 after 18 to 24 hrs; in short: as §1
[15] = test system: Staphylococcus epidermidis; assay: Antibacterial activity against methicillin-resistant Staphylococcus epidermidis 14-39 after 18 to 24 hrs
Klebsiella pneumoniae [16] = assay: Antibacterial activity against Klebsiella pneumoniae 14-2 after 18 to 24 hrs; in short: as §1
Enterococcus faecalis [17] = assay: Antibacterial activity against Enterococcus faecalis 14-2 after 18 to 24 hrs; in short: as §1
Staphylococcus aureus [18] = assay: Antibacterial activity against methicillin-sensitive Staphylococcus aureus 14-1 after 18 to 24 hrs; in short: as §1
Pseudomonas aeruginosa [19] = assay: Antibacterial activity against Pseudomonas aeruginosa 14-9 after 18 to 24 hrs; in short: as §1
Pseudomonas aeruginosa [20] = assay: Antibacterial activity against Pseudomonas aeruginosa 14-16 after 18 to 24 hrs; in short: as §1
Enterococcus faecium [21] = assay: Antibacterial activity against Enterococcus faecium 14-6 after 18 to 24 hrs; in short: as §1
Klebsiella pneumoniae [22] = assay: Antibacterial activity against Klebsiella pneumoniae 14-1 after 18 to 24 hrs; in short: as §1
[23] = test system: Staphylococcus epidermidis; assay: Antibacterial activity against methicillin-resistant Staphylococcus epidermidis 14-21 after 18 to 24 hrs
Enterococcus faecalis [24] = assay: Antibacterial activity against Enterococcus faecalis 14-1 after 18 to 24 hrs; in short: as §1
Staphylococcus aureus [25] = assay: Antibacterial activity against Staphylococcus aureus CMCC 26003 after 18 to 24 hrs; in short: as §1
Escherichia coli [26] = assay: Antibacterial activity against ESBL-positive Escherichia coli 14-2 after 18 to 24 hrs; in short: as §1
Pseudomonas aeruginosa [27] = assay: Antibacterial activity against Pseudomonas aeruginosa 14-15 after 18 to 24 hrs; in short: as §1
Escherichia coli [28] = assay: Antibacterial activity against Escherichia coli 14-2 after 18 to 24 hrs; in short: as §1
[29] = test system: Staphylococcus epidermidis; assay: Antibacterial activity against methicillin-resistant Staphylococcus epidermidis 14-22 after 18 to 24 hrs
[30] = test system: Staphylococcus epidermidis; assay: Antibacterial activity against methicillin-sensitive Staphylococcus epidermidis 14-2 after 18 to 24 hrs; in short: as §1
Staphylococcus aureus [31] = assay: Antibacterial activity against methicillin-sensitive Staphylococcus aureus 14-4 after 18 to 24 hrs; in short: as §1
Enterococcus faecium [32] = assay: Antibacterial activity against Enterococcus faecium 14-1 after 18 to 24 hrs; in short: as §1
[33] = test system: Mycobacterium tuberculosis; assay: Antimycobacterial activity against Mycobacterium tuberculosis H37Rv ATCC 27294 by alamar blue assay
In short: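 Microplate Alamar Blue Assay; MIC is the lowest concentration giving ≥90% reduction in fluorescence relative to the mean of replicate bacterium-only controls. MDR strain 6133 is resistant to isoniazid and rifampicin.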

Pseudomonas aeruginosa [34] = assay: Antibacterial activity against Pseudomonas aeruginosa ATCC 27853 after 18 to 24 hrs; in short: as §1
Escherichia coli [35] = assay: Antibacterial activity against ESBL-positive Escherichia coli 14-1 after 18 to 24 hrs; in short: as §1
Escherichia coli [36] = assay: Antibacterial activity against Escherichia coli ATCC 25922 after 18 to 24 hrs; in short: as §1
Pseudomonas aeruginosa [37] = assay: Antibacterial activity against Pseudomonas aeruginosa 14-19 after 18 to 24 hrs; in short: as §1

Compound | MIC (Enterococcus faecium [1]) [µg/mL] | MIC (Pseudomonas aeruginosa [2]) [µg/mL] | MIC (Staphylococcus aureus [3]) [µg/mL] | MIC [4] [µg/mL] | MIC (Klebsiella pneumoniae [5]) [µg/mL] | MIC (Klebsiella pneumoniae [6]) [µg/mL] | MIC (Klebsiella pneumoniae [7]) [µg/mL] | MIC (Staphylococcus aureus [8]) [µg/mL] | MIC (Enterococcus faecium [9]) [µg/mL] | MIC (Klebsiella pneumoniae [10]) [µg/mL] | MIC (Klebsiella pneumoniae [11]) [µg/mL] | MIC (Escherichia coli [12]) [µg/mL] | MIC (Streptococcus pneumoniae) [µg/mL] | MIC (Staphylococcus aureus [13]) [µg/mL] | MIC (Staphylococcus aureus [14]) [µg/mL] | MIC [15] [µg/mL] | MIC (Klebsiella pneumoniae [16]) [µg/mL] | MIC (Enterococcus faecalis [17]) [µg/mL] | MIC (Staphylococcus aureus [18]) [µg/mL] | MIC (Pseudomonas aeruginosa [19]) [µg/mL] | other results
CCO/N=C1\CN(c2nc3c(cc2F)c(=O)c(C(=O)O)cn3[C@@H]2C[C@@H]2F)CC1(C)N (some centres undefined) | > 128 | 32 (≈ 75.9 µM) | 0.25 (≈ 0.593 µM) | 32 (≈ 75.9 µM) | > 128 | 32 (≈ 75.9 µM) | 128 (≈ 304 µM) | 128 (≈ 304 µM) | > 128 | 32 (≈ 75.9 µM) | 128 (≈ 304 µM) | > 128 | 0.25 (≈ 0.593 µM) | 64 (≈ 152 µM) | 0.5 (≈ 1.19 µM) | 128 (≈ 304 µM) | > 128 | 2 (≈ 4.75 µM) | 64 (≈ 152 µM) | 16 (≈ 38 µM) | MIC (Pseudomonas aeruginosa [20]): 32 µg/mL (≈ 75.9 µM); MIC (Enterococcus faecium [21]): > 128 µg/mL; MIC (Klebsiella pneumoniae [22]): 128 µg/mL (≈ 304 µM); MIC [23]: 64 µg/mL (≈ 152 µM); MIC (Enterococcus faecalis [24]): 128 µg/mL (≈ 304 µM); MIC (Staphylococcus aureus [25]): 0.25 µg/mL (≈ 0.593 µM); MIC (Escherichia coli [26]): > 128 µg/mL; MIC (Pseudomonas aeruginosa [27]): 32 µg/mL (≈ 75.9 µM); MIC (Escherichia coli [28]): > 128 µg/mL; MIC [29]: 32 µg/mL (≈ 75.9 µM); MIC [30]: > 128 µg/mL; MIC (Staphylococcus aureus [31]): 1 µg/mL (≈ 2.37 µM); MIC (Enterococcus faecium [32]): > 128 µg/mL; MIC90 [33]: 0.42 µg/mL (≈ 0.997 µM); MIC (Pseudomonas aeruginosa [34]): 16 µg/mL (≈ 38 µM); MIC (Escherichia coli [35]): 32 µg/mL (≈ 75.9 µM); MIC (Escherichia coli [36]): 1 µg/mL (≈ 2.37 µM); MIC (Pseudomonas aeruginosa [37]): 64 µg/mL (≈ 152 µM)
CC1(N)CN(c2nc3c(cc2F)c(=O)c(C(=O)O)cn3[C@@H]2C[C@@H]2F)C/C1=N\OCc1ccccc1 (some centres undefined) | > 128 | 64 (≈ 132 µM) | 0.03 (≈ 0.0621 µM) | 128 (≈ 265 µM) | > 128 | 128 (≈ 265 µM) | > 128 | 64 (≈ 132 µM) | > 128 | 128 (≈ 265 µM) | > 128 | > 128 | 0.5 (≈ 1.03 µM) | 32 (≈ 66.2 µM) | 0.5 (≈ 1.03 µM) | 64 (≈ 132 µM) | > 128 | 2 (≈ 4.14 µM) | 16 (≈ 33.1 µM) | 64 (≈ 132 µM) | MIC (Pseudomonas aeruginosa [20]): 64 µg/mL (≈ 132 µM); MIC (Enterococcus faecium [21]): > 128 µg/mL; MIC (Klebsiella pneumoniae [22]): > 128 µg/mL; MIC [23]: 64 µg/mL (≈ 132 µM); MIC (Enterococcus faecalis [24]): 128 µg/mL (≈ 265 µM); MIC (Staphylococcus aureus [25]): 0.03 µg/mL (≈ 0.0621 µM); MIC (Escherichia coli [26]): > 128 µg/mL; MIC (Pseudomonas aeruginosa [27]): 64 µg/mL (≈ 132 µM); MIC (Escherichia coli [28]): > 128 µg/mL; MIC [29]: 32 µg/mL (≈ 66.2 µM); MIC [30]: > 128 µg/mL; MIC (Staphylococcus aureus [31]): 1 µg/mL (≈ 2.07 µM); MIC (Enterococcus faecium [32]): > 128 µg/mL; MIC90 [33]: 0.923 µg/mL (≈ 1.91 µM); MIC (Pseudomonas aeruginosa [34]): 32 µg/mL (≈ 66.2 µM); MIC (Escherichia coli [35]): 64 µg/mL (≈ 132 µM); MIC (Escherichia coli [36]): 2 µg/mL (≈ 4.14 µM); MIC (Pseudomonas aeruginosa [37]): 64 µg/mL (≈ 132 µM)
CO/N=C1\CN(c2nc3c(cc2F)c(=O)c(C(=O)O)cn3[C@@H]2C[C@@H]2F)CC1N (some centres undefined) | 128 (≈ 325 µM) | 8 (≈ 20.3 µM) | 0.5 (≈ 1.27 µM) | 32 (≈ 81.4 µM) | 128 (≈ 325 µM) | 8 (≈ 20.3 µM) | > 128 | 64 (≈ 163 µM) | 128 (≈ 325 µM) | 8 (≈ 20.3 µM) | > 128 | 128 (≈ 325 µM) | 0.25 (≈ 0.636 µM) | 128 (≈ 325 µM) | 1 (≈ 2.54 µM) | 64 (≈ 163 µM) | 128 (≈ 325 µM) | 2 (≈ 5.08 µM) | 32 (≈ 81.4 µM) | 8 (≈ 20.3 µM) | MIC (Pseudomonas aeruginosa [20]): 8 µg/mL (≈ 20.3 µM); MIC (Enterococcus faecium [21]): > 128 µg/mL; MIC (Klebsiella pneumoniae [22]): > 128 µg/mL; MIC [23]: 64 µg/mL (≈ 163 µM); MIC (Enterococcus faecalis [24]): 128 µg/mL (≈ 325 µM); MIC (Staphylococcus aureus [25]): 0.5 µg/mL (≈ 1.27 µM); MIC (Escherichia coli [26]): > 128 µg/mL; MIC (Pseudomonas aeruginosa [27]): 8 µg/mL (≈ 20.3 µM); MIC (Escherichia coli [28]): 128 µg/mL (≈ 325 µM); MIC [29]: 32 µg/mL (≈ 81.4 µM); MIC [30]: 128 µg/mL (≈ 325 µM); MIC (Staphylococcus aureus [31]): 1 µg/mL (≈ 2.54 µM); MIC (Enterococcus faecium [32]): 128 µg/mL (≈ 325 µM); MIC90 [33]: 0.867 µg/mL (≈ 2.2 µM); MIC (Pseudomonas aeruginosa [34]): 4 µg/mL (≈ 10.2 µM); MIC (Escherichia coli [35]): 16 µg/mL (≈ 40.7 µM); MIC (Escherichia coli [36]): 0.25 µg/mL (≈ 0.636 µM); MIC (Pseudomonas aeruginosa [37]): 8 µg/mL (≈ 20.3 µM)
